Measured values collected from several papers.
Compare with care: the assays were run in different laboratories.
ABL1 E255K phosphorylated: Tyrosine-protein kinase ABL1, phosphorylated (ABL1, Homo sapiens, UniProt P00519, E255K)
ABL1 H396P non-phosphorylated: Tyrosine-protein kinase ABL1, non-phosphorylated (ABL1, Homo sapiens, UniProt P00519, H396P)
ABL1 M351T phosphorylated: Tyrosine-protein kinase ABL1, phosphorylated (ABL1, Homo sapiens, UniProt P00519, M351T)
ABL1 T315I non-phosphorylated: Tyrosine-protein kinase ABL1, non-phosphorylated (ABL1, Homo sapiens, UniProt P00519, T315I)
ABL1 Q252H phosphorylated: Tyrosine-protein kinase ABL1, phosphorylated (ABL1, Homo sapiens, UniProt P00519, Q252H)
ABL1 F317I phosphorylated: Tyrosine-protein kinase ABL1, phosphorylated (ABL1, Homo sapiens, UniProt P00519, F317I)
ABL1 T315I phosphorylated: Tyrosine-protein kinase ABL1, phosphorylated (ABL1, Homo sapiens, UniProt P00519, T315I)
ABL1 Y253F: Tyrosine-protein kinase ABL1 (ABL1, Homo sapiens, UniProt P00519, Y253F)

SMILES	target	assay	setting	remaining binding [%]
CS(=O)(=O)NCC[C@H](NC(=O)c1cncc2c1cnn2-c1ccc(F)cc1)c1ccnc(S(C)(=O)=O)c1	ABL1 E255K phosphorylated	binding, competition with immobilised ligand	1 µM	93
CN(C)c1nccc(-c2cnn3ncccc23)n1	Tyrosine-protein kinase ABL1, phosphorylated (ABL1, Homo sapiens, UniProt P00519)	binding	1 µM	96
Cc1cnc(Nc2ccc(C(=O)N3CCC(N4CCCC4)CC3)cc2)nc1-c1cc2ccccc2s1	ABL1 H396P non-phosphorylated	binding, competition with immobilised ligand	1 µM	0.1
C[C@@H](c1ccc(-n2cnc3c(N)ncnc32)cc1)N1CCc2nn(C)c(Cc3ccccc3)c2C1=O	ABL1 M351T phosphorylated	binding, competition with immobilised ligand	0.1 µM	49
CN(C)c1ncc(F)c(-c2cnn3ncccc23)n1	Tyrosine-protein kinase ABL1 (ABL1, Homo sapiens, UniProt P00519, E255K)	binding	1 µM	66
COc1cnc(Nc2cccc(S(N)(=O)=O)c2)nc1N1CCN(c2ccccc2)C(=O)C1	ABL1 T315I non-phosphorylated	binding, competition with immobilised ligand	1 µM	83
O=C(NCC1CCOCC1)c1n[nH]cc1NC(=O)c1c(F)cccc1F	ABL1 Q252H phosphorylated	binding, competition with immobilised ligand	1 µM	83
CN(CCCC(F)(F)F)c1nccc(-c2cnn3ncccc23)n1	Tyrosine-protein kinase ABL1 (ABL1, Homo sapiens, UniProt P00519, F317I)	binding	1 µM	100
CN([C@@H]1CCc2c(CC(=O)O)c3cc(S(C)(=O)=O)ccc3n2C1)S(=O)(=O)c1ccc(F)cc1	ABL1 H396P non-phosphorylated	cell-free assay, competition with immobilised ligand	1 µM	55
C=CC(=O)N1CCC(C(=O)NCC(=O)N2CCN(c3nc(-c4cnc(N)nc4C(F)F)nc(N4CCOCC4)n3)CC2)CC1	ABL1 E255K phosphorylated	binding, competition with immobilised ligand	1 µM	87
CNC(=O)[C@@H]1CC[C@@H](n2c(-c3ccc4cnccc4c3)nc3ccc(C(=O)NCc4cccc(C(N)=O)c4)cc32)C1	ABL1 F317I phosphorylated	binding, competition with immobilised ligand	1 µM	100
O=C(NCCCN1CCOCC1)c1ccc(Nc2nccc(-c3cc4ccccc4s3)n2)cc1	Tyrosine-protein kinase ABL1, phosphorylated (ABL1, Homo sapiens, UniProt P00519, F317L)	binding, competition with immobilised ligand	1 µM	75
c1cncc(-c2cccc(Nc3nccc(NC4CCCCC4)n3)c2)c1	ABL1 H396P non-phosphorylated	binding, competition with immobilised ligand	10 µM	9
CN(C)C(=O)Cn1cc(-c2nc([C@@](C)(c3ccc(-c4cnc(N)nc4)cc3)C3CC3)no2)cn1	Tyrosine-protein kinase ABL1, non-phosphorylated (ABL1, Homo sapiens, UniProt P00519, Q252H)	cell-free assay, competition with immobilised ligand	1 µM	0
O=C(c1ccc(Nc2nccc(-c3cc4ccccc4s3)n2)cc1)N1CCC(N2CCCC2)CC1	ABL1 Q252H phosphorylated	binding, competition with immobilised ligand	1 µM	6.4
CN(c1nccc(-c2cnn3ncccc23)n1)C1CC1	Tyrosine-protein kinase ABL1 (ABL1, Homo sapiens, UniProt P00519, M351T)	binding	1 µM	100

SMILES	target	assay	setting	remaining binding [%]
CN1CCN(c2cnc3c(C4CCN(C(=O)c5ccc(OC(F)(F)F)cc5N)CC4)ncnc3c2)CC1	ABL1 E255K phosphorylated	binding, competition with immobilised ligand	1 µM	98
COc1cnc(Nc2cccc(S(N)(=O)=O)c2)nc1N1CCN(c2ccccc2)CC1	ABL1 T315I phosphorylated	binding, competition with immobilised ligand	1 µM	88
O=C(Nc1cnc(Oc2ccc(F)cc2)nc1)N1CCc2ncccc2[C@@H]1c1ccc(F)cc1	ABL1 T315I non-phosphorylated	cell-free assay, competition with immobilised ligand	1 µM	100
O=C(Nc1c[nH]nc1C(=O)NC1CCNCC1)c1cc(F)cc(F)c1	Tyrosine-protein kinase ABL1, phosphorylated (ABL1, Homo sapiens, UniProt P00519, Y253F)	binding, competition with immobilised ligand	1 µM	100
CN(C)C(=O)Cn1cc(-c2nc(C3(c4ccc(-c5cnc(N)nc5)cc4)CC3)no2)cn1	ABL1 E255K phosphorylated	binding, competition with immobilised ligand	1 µM	100
O=C(c1ccc(Nc2ncc(Cl)c(-c3ccc(Cl)s3)n2)cc1)N1CCC(N2CCCC2)CC1	ABL1 M351T phosphorylated	binding, competition with immobilised ligand	1 µM	4.7
CS(=O)(=O)c1cc(C2(NC(=O)c3cncc4c3cnn4-c3ccc(F)cc3)CC2)ccn1	ABL1 M351T phosphorylated	cell-free assay, competition with immobilised ligand	1 µM	92
CCN1CCN(Cc2ccc(C(=O)Nc3ccc(C)c(Oc4ccc5c(c4)CC(=O)N5)c3)cc2C(F)(F)F)CC1	ABL1 Q252H phosphorylated	binding, competition with immobilised ligand	1 µM	49
Nc1ncc2c(n1)-c1c([nH]c3ccc(C#CC4CC4)cc13)CCCC2	ABL1 F317I phosphorylated	binding, competition with immobilised ligand	1 µM	86
CC1CCCN1c1nccc(-c2cnn3ncccc23)n1 (centres unmarked)	ABL1 Y253F	binding	1 µM	96
O=C(NCCCN1CCOCC1)c1ccc(Nc2ncc(Cl)c(-c3ccc(Cl)s3)n2)cc1	ABL1 T315I non-phosphorylated	binding, competition with immobilised ligand	1 µM	4.5
N[C@H]1CCN(c2nccc(-c3cnn4ncccc34)n2)C1	Tyrosine-protein kinase ABL1 (ABL1, Homo sapiens, UniProt P00519, F317L)	binding	1 µM	100
COc1ncc2cc3ccccc3nc2c1C#N	ABL1 T315I phosphorylated	cell-free assay, competition with immobilised ligand	5 µM	89
CN(C)c1nccc(-c2cnc3ncccn23)n1	ABL1 Y253F	binding	1 µM	41
C[C@H](c1cccc(C#N)c1)n1cc(Cl)cc(C(N)=O)c1=N	ABL1 Q252H phosphorylated	cell-free assay, competition with immobilised ligand	1 µM	84
O=C(c1ccc(Nc2ncc(Cl)c(-c3cc4ccccc4s3)n2)cc1)N1CCC(N2CCCC2)CC1	ABL1 Q252H phosphorylated	binding, competition with immobilised ligand	1 µM	12
